{"source": "ChEMBL document CHEMBL1125226", "about": "“Antineoplastic activity of didemnin congeners: nordidemnin and modified chain analogues” (1991)", "format_in_all_cases": "functional, Mus musculus", "key": {"[1]": {"test_system": "P388", "assay": "Antitumor activity against P388 Leukemia from CDF1 female mice evaluated as number of survivors on day 5 at a dose of 1 mg/kg/day", "method_in_brief": "(§1)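 CDF1 female mice (BALB/c × DBA/2) inoculated ip with 10⁶ P388 cells on day 0. Drug given ip in 2% methanol on days 1, 5 and 9. Ten mice per dose group, with a larger control group. Body weight and survival were recorded on days 1 and 5, with toxicity taken as survivors on day 5. Mortality was followed for 30 days to give median survival time.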"}, "[2]": {"test_system": "B16", "assay": "Antitumor activity against B16 melanoma from B6 D2 F1 female mice evaluated as the number of survivors on day 5 at a dose of 0.25 mg/kg/day (repeated ip injections, day 1-9)", "conditions": "route intraperitoneal", "method_in_brief": "(§2)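 B16 melanoma homogenate (1 g tumor in 9 mL 0.9% saline), 0.5 mL implanted ip on day 0 in B6D2F1 female mice (C57BL/6 ♀ × DBA/2 ♂). Treatment ip once daily from day 1 to day 9. Toxicity scored as survivors on day 5. Median survival recorded and T/C computed as treated/control median survival, ≥125% significant.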"}, "[3]": {"test_system": "P388", "assay": "Antitumor activity (T/C) was evaluated from the median survival time of treated mice (T) over that of control mice (C) at a dose of 0.03 mg/kg/day", "method_in_brief": "(§3)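 CDF1 female mice (BALB/c ♀ × DBA/2 ♂) given 10⁶ P388 cells ip on day 0. Drug in 2% methanol given ip on days 1, 5 and 9, 10 mice per group and more controls. Toxicity is survivors on day 5, with weight change between days 1 and 5. Mortality followed 30 days. T/C% is treated over control median survival (NCI method), significant at ≥125%.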"}, "[4]": {"test_system": "B16", "assay": "Antitumor activity against B16 melanoma from B6 D2 F1 female mice(T/C) as median survival time of treated mice (T) over that of control mice (C) at a dose of 0.03 mg/kg/day (repeated ip injections, day 1-9)", "conditions": "route intraperitoneal", "method_in_brief": "as §2"}, "[5]": {"test_system": "B16", "assay": "Antitumor activity against B16 melanoma from B6 D2 F1 female mice evaluated as Median survival time of treated mice at a dose of 0.25 mg/kg/day", "method_in_brief": "(§4)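 B6D2F1 female mice (C57BL/6 ♀ × DBA/2 ♂) implanted ip on day 0 with 0.5 mL of B16 tumor suspension (1 g homogenized in 9 mL 0.9% saline). Dosing ip on days 1, 5 and 9. Day-5 survivors give toxicity. Median survival of treated vs control mice gives T/C%, with ≥125% significant.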"}, "[6]": {"test_system": "L1210", "assay": "Antitumor activity against L1210 Lymphoid Leukemia from CDF1 female mice as average weight change of animals between day 1 and day 5 after tumor implementation at a dose of 0.25 mg/kg/day", "method_in_brief": "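CDF1 female mice (BALB/c × DBA/2) received 10⁵ L1210 cells ip on day 0. Drug was dissolved in 2% methanol and given ip on days 1, 5 and 9, to 10 mice per group. Weights were taken on days 1 and 5, and the mean change was reported.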"}, "[7]": {"test_system": "B16", "assay": "Antitumor activity against B16 melanoma from B6 D2 F1 female mice evaluated as the number of survivors on day 5 at a dose of 0.25 mg/kg/day", "method_in_brief": "as §4"}, "[8]": {"test_system": "B16", "assay": "Antitumor activity against B16 melanoma from B6 D2 F1 female mice as average weight change of animals between day 1 and day 5 after tumor implementation at a dose of 0.50 mg/kg/day (repeated ip injections, day 1-9)", "conditions": "route intraperitoneal", "method_in_brief": "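B6D2F1 female mice (C57BL/6 × DBA/2) were implanted ip on day 0 with 0.5 mL of B16 suspension (1 g tumor homogenized in 9 mL 0.9% saline). Ip treatment was given once daily, day 1 to day 9. Body weight was recorded on days 1 and 5 after implantation, and the mean change per group was reported.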"}, "[9]": {"test_system": "B16", "assay": "Antitumor activity against B16 melanoma from B6 D2 F1 female mice(T/C) was evaluated from the median survival time of treated mice (T) over that of control mice (C) at a dose of 0.06 mg/kg/day", "method_in_brief": "as §4"}, "[10]": {"test_system": "L1210", "assay": "Antitumor activity against L1210 Lymphoid Leukemia from CDF1 female mice as Median survival time of treated mice at a dose of 1.0 mg/kg/day", "method_in_brief": "(§5)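 L1210 leukemia, 10⁵ cells ip on day 0 into CDF1 female mice (BALB/c ♀ × DBA/2 ♂). Drug in 2% methanol given ip on days 1, 5 and 9, 10 mice per group. Survivors and body weight recorded on days 1 and 5, with toxicity as survivors on day 5. Deaths followed for 30 days. T/C = treated/control median survival time, significant at ≥125%.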"}, "[11]": {"test_system": "B16", "assay": "Antitumor activity against B16 melanoma from B6 D2 F1 female mice evaluated as Median survival time of treated mice at a dose of 0.06 mg/kg/day", "method_in_brief": "as §4"}, "[12]": {"test_system": "B16", "assay": "Antitumor activity against B16 melanoma from B6 D2 F1 female mice evaluated as average weight change of animals between day 1 and day 5 after tumor implementation at a dose of 1 mg/kg/day", "method_in_brief": "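B16 melanoma in B6D2F1 female mice: 0.5 mL of tumor homogenate (1 g in 9 mL 0.9% saline) was given ip on day 0. Ip dosing was on days 1, 5 and 9. The readout was the average body weight change between day 1 and day 5 after tumor implantation.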"}, "[13]": {"test_system": "B16", "assay": "Antitumor activity against B16 melanoma from B6 D2 F1 female mice evaluated as the number of survivors on day 5 at a dose of 0.50 mg/kg/day", "method_in_brief": "as §4"}, "[14]": {"test_system": "P388", "assay": "Average weight change of animals between day 1 and day 5 after tumor implementation at a dose of 0.03 mg/kg/day", "method_in_brief": "(§6)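 P388 leukemia: CDF1 female mice were inoculated ip with 10⁶ cells on day 0. Treatment in 2% methanol was given ip on days 1, 5 and 9, with 10 mice per group and a larger control group. Body weight was recorded on days 1 and 5 post-implant, and the average change was reported.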"}, "[15]": {"test_system": "P388", "assay": "Antitumor activity against P388 Leukemia from CDF1 female mice evaluated as Median survival time of treated mice at a dose of 0.03 mg/kg/day", "method_in_brief": "as §3"}, "[16]": {"test_system": "P388", "assay": "Antitumor activity (T/C) was evaluated from the median survival time of treated mice (T) over that of control mice (C) at a dose of 0.75 mg/kg/day", "method_in_brief": "as §3"}, "[17]": {"test_system": "L1210", "assay": "Antitumor activity against L1210 Lymphoid Leukemia from CDF1 female mice (T/C) as median survival time of treated mice (T) over that of control mice (C) at a dose of 1.0 mg/kg/day", "method_in_brief": "as §5"}, "[18]": {"test_system": "P388", "assay": "Average weight change of animals between day 1 and day 5 after tumor implementation at a dose of 0.12 mg/kg/day", "method_in_brief": "as §6"}, "[19]": {"test_system": "P388", "assay": "Antitumor activity was evaluated from the median survival time of treated mice (T) over that of control mice (C) at a dose of 1 mg/kg/day"}, "[20]": {"test_system": "B16", "assay": "Antitumor activity against B16 melanoma from B6 D2 F1 female mice evaluated as Median survival time of treated mice at a dose of 0.03 mg/kg/day", "method_in_brief": "as §4"}, "[21]": {"test_system": "P388", "assay": "Antitumor activity against P388 Leukemia from CDF1 female mice evaluated as Median survival time of treated mice at a dose of 0.75 mg/kg/day", "method_in_brief": "as §1"}, "[22]": {"test_system": "L1210", "assay": "Antitumor activity against L1210 Lymphoid Leukemia from CDF1 female mice evaluated as Median survival time of treated mice at a dose of 0.25 mg/kg/day", "method_in_brief": "as §5"}, "[23]": {"test_system": "B16", "assay": "Antitumor activity against B16 melanoma from B6 D2 F1 female mice(T/C) as median survival time of treated mice (T) over that of control mice (C) at a dose of 0.25 mg/kg/day (repeated ip injections, day 1-9)", "conditions": "route intraperitoneal", "method_in_brief": "as §2"}}, "data": [{"smiles": "COc1ccc(C[C@H]2C(=O)O[C@H](C)[C@H](NC(=O)[C@@H](CC(C)C)N(C)C(=O)C3CCCN3C(=O)[C@@H](C)O)C(=O)NC(C(C)C)[C@H](O)CC(=O)O[C@@H](C(C)C)C(=O)[C@H](C)C(=O)N[C@@H](CC(C)C)C(=O)N3CCC[C@H]3C(=O)N2C)cc1", "note": "(stereo partly drawn) [NORDIDEMNIN]", "values": [{"measurement": "Toxicity", "setting": "[1]", "result": 1}, {"measurement": "Toxicity", "setting": "[2]", "result": 1}, {"measurement": "T/C", "setting": "[3]", "result": 112, "unit": "%"}, {"measurement": "T/C", "setting": "[4]", "result": 139, "unit": "%"}, {"measurement": "median survival time, days", "setting": "[5]", "result": 27}, {"measurement": "Body weight change", "setting": "[6]", "result": 0, "unit": "g"}, {"measurement": "Toxicity", "setting": "[7]", "result": 1}, {"measurement": "Body weight change", "setting": "[8]", "result": -2.3, "unit": "g"}, {"measurement": "T/C", "setting": "[9]", "result": 116, "unit": "%"}, {"measurement": "median survival time, days", "setting": "[10]", "result": 11.2}, {"measurement": "median survival time, days", "setting": "[11]", "result": 22}, {"measurement": "Body weight change", "setting": "[12]", "result": 0, "unit": "g"}, {"measurement": "Toxicity", "setting": "[13]", "result": 1}, {"measurement": "Body weight change", "setting": "[14]", "result": 0, "unit": "g"}, {"measurement": "median survival time, days", "setting": "[15]", "result": 12.4}, {"measurement": "T/C", "setting": "[16]", "result": 175, "unit": "%"}, {"measurement": "T/C", "setting": "[17]", "result": 123, "unit": "%"}, {"measurement": "Body weight change", "setting": "[18]", "result": -0.7, "unit": "g"}, {"measurement": "T/C", "setting": "[19]", "result": 180, "unit": "%"}, {"measurement": "median survival time, days", "setting": "[20]", "result": 19.3}, {"measurement": "median survival time, days", "setting": "[21]", "result": 19.4}, {"measurement": "median survival time, days", "setting": "[22]", "result": 10.1}, {"measurement": "T/C", "setting": "[23]", "result": 157, "unit": "%"}]}]}
